Assay results from different studies.
Protocols differ between the studies behind these lines.

CC(=NNC(=O)COc1ccc2c(C)c(Cc3ccccc3)c(=O)oc2c1C)c1ccc(Br)cc1
viability (HCT-116; cell growth or viability, MTT; 6.3 µg/mL): 49.9%

C=CC(=O)NC1CCN(c2ncc3ncnc(Nc4ccc(Oc5ccc6c(c5)ncn6C)c(C)c4)c3n2)CC1
EC50 (HCC15; cell growth or viability): 0.22 µM

Cc1[nH]c(C(=O)Nc2ccc(C(=O)NCC(=O)O)cc2N2CCN(C(=O)OC(C)(C)C)CC2)c(Cl)c1Cl
MIC (Klebsiella aerogenes; microbial growth, broth dilution; ATCC13408): > 32 µg/mL

COc1cccc(C(=O)COc2nc(C)cc(C)c2C#N)c1
EC50 (Leishmania infantum; parasite growth; mouse Macrophage; intracellular, amastigote): > 64 µM

C=CC(=O)c1cccnc1Nc1cccc(C(F)(F)F)c1
GI50 (U-87 MG; cell growth or viability, SRB; 48 h): 7.51 µM

Cc1[nH]c(C(=O)Nc2ccc(C(=O)NCC(=O)O)cc2N2CC[C@@H](N)C2)c(Cl)c1Cl.Cl
MIC (Klebsiella aerogenes; microbial growth, broth dilution; ATCC13408): > 32 µg/mL

COc1ccc(C(=O)CSc2nc(C)cc(C)c2C#N)cc1
EC50 (Leishmania infantum; parasite growth; mouse Macrophage; intracellular, amastigote): 25.2 µM

O=C(O)c1cn(C2CC2)c2cc(N3CCNCC3)c(F)cc2c1=O
MIC (Klebsiella aerogenes; microbial growth; ATCC35029): 2 µM

Cl.N[C@@H]1CCN(c2cc(C(=O)NCC(=O)O)ccc2NC(=O)c2cc(Br)c(Br)[nH]2)C1
MIC (Klebsiella aerogenes; microbial growth, broth dilution; ATCC13408): > 32 µg/mL

CNc1ccnc(SCC(=O)c2ccccc2)c1C#N
EC50 (Leishmania infantum; parasite growth; mouse Macrophage; intracellular, amastigote): > 64 µM

C=CC(=O)c1cccnc1Nc1cc(C(F)(F)F)ccc1OC
GI50 (U-87 MG; cell growth or viability, SRB; 48 h): 7.72 µM

CC(C)(C)OC(=O)N[C@H]1CCN(c2cc(C(=O)NCC(=O)O)ccc2NC(=O)c2cc(Br)c(Br)[nH]2)C1
MIC (Klebsiella aerogenes; microbial growth, broth dilution; ATCC13408): > 32 µg/mL
